Laboratory results: ChEMBL document CHEMBL1125079, “A unified approach to systematic isosteric substitution for acidic groups and application to NMDA antagonists related to 2-amino-7-phosphonoheptanoate” (J Med Chem, 1990)

Tests used:
[1] = Dissociation constant (pKa); type: physicochemical
Method in brief: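 Measured in water at 23 °C from UV absorbance versus pH, using a pH meter calibrated with pH 5, 7 and 9 buffers. pH was stepped with 6 N HCl or NaOH to give 7–15 readings spanning the expected pKa, at 2–4 wavelengths with flow stopped. Spectra at pH 3 and 10 checked for decomposition. Simplex curve fit gave the pKa, reported as mean ± SD across wavelengths.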

Rattus norvegicus = species: Rattus norvegicus; assay: Tested for inhibition of NMDA-induced cyclic GMP increase in rat cerebellar slices; type: functional
[2] = target: Glutamate receptor ionotropic, kainate (Rattus norvegicus) (UniProt P22756+Q01812+P42260+P42264+Q63273); assay: Inhibition at Ionotropic glutamate receptor kainate was determined at a concentration of 200 uM in rat cerebellar slices
[3] = potentiometric pKa(in 25 mL of 1 M NaCl) of the compound.; type: physicochemical
[4] = Potentiometric pKa(in 25 mL of water) of the compound.; type: physicochemical

Structure (SMILES) | pKa [1] | IC50 (Rattus norvegicus) | further results
O=S(=O)(Cc1ccccc1)c1nc[nH]n1 | 6.23 | – | –
[O-][S+](Cc1ccccc1)c1c[nH]nn1 (stereo not drawn) | 6.09 | – | –
O=S(=O)(Cc1ccccc1)c1nc(O)n[nH]1 | 4.79 | – | –
NC(CCCCCSc1ccccc1O)C(=O)O (stereo not drawn) | 9.35 | 310 µM | –
O=S(=O)(Cc1ccccc1)c1c[nH]nn1 | 5.15 | – | –
NC(CCCCC[S+]([O-])c1ccccc1O)C(=O)O (stereo not drawn) | – | > 10000 µM | –
c1ccc(CSc2nc[nH]n2)cc1 | 9.5 | – | –
[O-][S+](Cc1ccccc1)c1nc[nH]n1 (stereo not drawn) | 7.38 | – | –
NC(CCCCCS(=O)(=O)c1ccccc1O)C(=O)O (stereo not drawn) | 7.38 | > 10000 µM | –
[O-][S+](Cc1ccccc1)c1ncc[nH]1 (stereo not drawn) | 9.8 | – | –
[O-][S+](Cc1ccccc1)c1nc(O)n[nH]1 (stereo not drawn) | 5.2 | – | –
c1ccc(CSc2c[nH]nn2)cc1 | 8.2 | – | –
c1ccc(CSc2ncc[nH]2)cc1 | 11.6 | – | –
N[C@H](CCCCSc1cc(Cl)ccc1O)C(=O)O | – | > 10000 µM | –
Nc1ccccc1SCCCCCC(N)C(=O)O (stereo not drawn) | – | 140 µM | inhibition [2]: 20%
NC(CCCCCSc1cc(Cl)ccc1O)C(=O)O (stereo not drawn) | 8.55 | 220 µM | –
NC(CCCSc1ccccc1O)C(=O)O (stereo not drawn) | – | > 10000 µM | –
Oc1n[nH]c(SCc2ccccc2)n1 | 7.85 | – | –
NC(CCCSc1cc(Cl)ccc1O)C(=O)O (stereo not drawn) | – | 260 µM | –
O=S(=O)(Cc1ccccc1)c1ncc[nH]1 | 8.67 | – | –
NC(CCCCCP(=O)(O)O)C(=O)O (stereo not drawn) [AP-7] | 2.64 | 35 µM | pKa [3]: 9.84; pKa [4]: 7.72
